The target of assay [1] is Sodium-dependent serotonin transporter (Rattus norvegicus, UniProt P31652). The experiment in a line: Inhibition of high affinity uptake of [3H]5-HT by serotonin transporter in nerve endings obtained from rat brain. The gist of the method: (§1)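 Reuptake inhibition reported as Ki; values are mean ± standard error of at least three experiments.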
Assay [2] has as its target Monoamine transporters; serotonin & dopamine (Rattus norvegicus) (UniProt P31652+P23977). Briefly: Ratio of Ki at 5-HT transporter and Ki at dopamine transporter. The assay is classed as protein assay. The gist of the method: (§2)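 Selectivity ratio calculated from Ki values measured in the monoamine reuptake assays, each Ki being the mean ± standard error of at least three experiments.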

The target of assay [3] is T1, Sodium-dependent dopamine transporter (Rattus norvegicus, UniProt P23977). Briefly: Inhibition of high affinity uptake of [3H]-DA by dopamine transporter in nerve endings obtained from rat brain. Summed up:
as §1

The target of assay [4] is Monoamine transporters; Norepinephrine & serotonin (Rattus norvegicus) (UniProt P31652+Q9WTR4). The experiment in a line: Ratio of Ki at norepinephrine transporter and Ki at 5-HT transporter. The assay is classed as protein assay. Summed up: as §2
The target in assay [5] is Norepinephrine transporter (Rattus norvegicus, UniProt Q9WTR4). Briefly: Inhibition of high affinity uptake of [3H]NE by norepinephrine transporter in nerve endings obtained from rat brain. Summed up: as §1
Norepinephrine transporter, sequence (Q9WTR4 whole entry): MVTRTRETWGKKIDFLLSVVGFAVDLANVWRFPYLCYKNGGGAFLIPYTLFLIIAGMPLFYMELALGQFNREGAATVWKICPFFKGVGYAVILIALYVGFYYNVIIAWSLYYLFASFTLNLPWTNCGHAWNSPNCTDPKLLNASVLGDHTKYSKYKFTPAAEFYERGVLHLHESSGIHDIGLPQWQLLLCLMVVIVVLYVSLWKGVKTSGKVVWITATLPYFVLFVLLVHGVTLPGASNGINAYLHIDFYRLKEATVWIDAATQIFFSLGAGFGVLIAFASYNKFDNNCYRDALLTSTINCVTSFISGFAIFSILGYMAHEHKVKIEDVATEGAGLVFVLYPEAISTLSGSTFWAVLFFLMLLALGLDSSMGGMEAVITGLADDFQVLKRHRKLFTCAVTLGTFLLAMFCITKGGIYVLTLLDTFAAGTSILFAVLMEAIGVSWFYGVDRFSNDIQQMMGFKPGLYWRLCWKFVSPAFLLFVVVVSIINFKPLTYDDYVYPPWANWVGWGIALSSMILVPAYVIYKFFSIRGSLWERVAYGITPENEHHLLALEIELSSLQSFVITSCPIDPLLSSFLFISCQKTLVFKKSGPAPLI
The target of assay [6] is Monoamine transporters; Norepininephrine & dopamine (Rattus norvegicus) (UniProt P23977+Q9WTR4). Briefly: Ratio of Ki at norepinephrine transporter and Ki at dopamine transporter. Type of assay: protein assay. Summed up:
as §2

For assay [7], the target named is T1, Sodium-dependent dopamine transporter. Briefly: 373 Ability to inhibit high affinity uptake of [3H]DA using rat nerve endings obtained from brain regions enriched in dopamine transporter. The gist of the method: as §1

pKi: −log10 of the molar value.

The values that follow come from ChEMBL document CHEMBL1135509 (J Med Chem, 2002).

One may read the pKi as the negative decadic logarithm of the Ki, by convention in mol/L. Lower therefore signals a high Ki.

Monoamine transporters; serotonin & dopamine (Rattus norvegicus), sequence (P23977 whole entry, looked up): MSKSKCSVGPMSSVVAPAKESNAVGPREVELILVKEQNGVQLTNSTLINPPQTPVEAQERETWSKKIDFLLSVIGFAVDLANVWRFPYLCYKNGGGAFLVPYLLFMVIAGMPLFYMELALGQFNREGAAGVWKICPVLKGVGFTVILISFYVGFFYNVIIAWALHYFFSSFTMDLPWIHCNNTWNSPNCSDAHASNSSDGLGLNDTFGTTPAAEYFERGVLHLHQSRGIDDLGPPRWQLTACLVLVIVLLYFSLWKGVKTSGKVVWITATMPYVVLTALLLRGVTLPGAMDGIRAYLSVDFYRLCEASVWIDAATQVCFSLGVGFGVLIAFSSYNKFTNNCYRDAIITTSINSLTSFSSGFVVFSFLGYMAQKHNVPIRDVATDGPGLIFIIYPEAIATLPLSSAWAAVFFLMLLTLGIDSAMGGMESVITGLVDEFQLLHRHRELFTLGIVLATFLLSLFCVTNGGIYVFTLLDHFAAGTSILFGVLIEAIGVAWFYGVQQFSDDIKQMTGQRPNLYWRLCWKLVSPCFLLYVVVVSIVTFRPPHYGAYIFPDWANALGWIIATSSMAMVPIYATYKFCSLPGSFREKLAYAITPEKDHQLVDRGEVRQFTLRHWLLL
Monoamine transporters; serotonin & dopamine (Rattus norvegicus), sequence (P31652 whole entry, looked up): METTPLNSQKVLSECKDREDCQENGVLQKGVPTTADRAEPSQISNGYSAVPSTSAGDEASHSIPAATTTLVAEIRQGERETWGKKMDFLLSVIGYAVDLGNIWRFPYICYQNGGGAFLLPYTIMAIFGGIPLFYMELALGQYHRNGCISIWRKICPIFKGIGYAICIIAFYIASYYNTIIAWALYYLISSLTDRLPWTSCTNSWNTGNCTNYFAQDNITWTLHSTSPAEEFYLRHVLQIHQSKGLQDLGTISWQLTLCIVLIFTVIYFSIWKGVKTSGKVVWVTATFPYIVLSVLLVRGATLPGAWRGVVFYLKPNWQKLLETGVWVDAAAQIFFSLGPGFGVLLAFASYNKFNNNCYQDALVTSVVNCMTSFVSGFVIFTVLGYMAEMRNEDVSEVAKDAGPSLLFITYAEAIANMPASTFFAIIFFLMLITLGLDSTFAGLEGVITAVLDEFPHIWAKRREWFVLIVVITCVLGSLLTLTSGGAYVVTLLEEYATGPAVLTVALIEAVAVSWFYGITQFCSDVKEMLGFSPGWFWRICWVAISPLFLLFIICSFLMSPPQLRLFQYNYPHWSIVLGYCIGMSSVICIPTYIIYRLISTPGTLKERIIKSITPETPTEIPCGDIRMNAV
T1 sequence (P23977 whole entry): as the sequence (P23977 whole entry, looked up) above
Sodium-dependent serotonin transporter, sequence (P31652 whole entry): as the sequence (P31652 whole entry, looked up) above

On to `COC(=O)C1CN(CCCCl)CC[C@@H]1c1ccc(Cl)cc1` (some centres not stated), for which the pKi is under 5.00 in assay [1], 5.50 in assay [3] and 6.36 in assay [5]. Moreover, the values for the Ratio in assay [2], in assay [4] and in assay [6] were over 3.17, under 0.04 and 0.14, respectively.
Consider `COC(=O)C1CN(C(C)C)CC[C@@H]1c1ccc(Cl)cc1` (some centres not stated), for which the results for the pKi in assay [1], in assay [3] and in assay [5] were 5.43, 5.16 and 5.74, respectively. In addition, the values for the Ratio in assay [2], in assay [4] and in assay [6] were 0.54, 0.49 and 0.26, respectively.
With `COC(=O)[C@H]1CN(CCc2ccccc2)CC[C@@H]1c1ccc(Cl)cc1`, the pKi in assay [1] was 5.54; in assay [3], 5.97; in assay [5], 6.85. In addition, the figures for the Ratio in assay [2], in assay [4] and in assay [6] were 2.68, 0.05 and 0.13, respectively.
For `COC(=O)C1CN(C(C)=O)CC[C@@H]1c1ccc(Cl)cc1` (some centres not stated), the pKi in assay [1], in assay [3] and in assay [5] was under 5.00 in each case.
With `COC(=O)C1CN(Cc2ccc(O)cc2)CC[C@@H]1c1ccc(Cl)cc1` (some centres not stated), the results for the negative logarithm of the Ki (pKi) in assay [1], in assay [3] and in assay [5] were 5.58, 5.79 and 5.97, respectively. Besides, the Ratio in assay [2] is 1.64; in assay [4], 0.41; in assay [6], 0.67.
In the case of `COC(=O)C1CN(S(=O)(=O)c2ccccc2)CC[C@@H]1c1ccc(Cl)cc1` (some centres not stated), the pKi was 4.44 in assay [1] and 4.79 in assay [5]. In addition, the Ratio in assay [2] came to 1.85; in assay [4] it was 0.45; in assay [6], 0.83.
Turning to `CCOC(=O)CCN1CC[C@H](c2ccc(Cl)cc2)C(C(=O)OC)C1` (some centres not stated), the negative-log Ki (pKi) is under 5.00 in assay [1], under 5.00 in assay [3] and 5.68 in assay [5]. Further, the Ratio in assay [4] and in assay [6] was under 0.21 throughout.
On to `Cc1noc(C2CN(C)CC[C@@H]2c2ccc(Cl)cc2)n1` (some centres not stated), for which the negative-log Ki (pKi) was 5.22 in assay [1], 6.73 in assay [3] and 6.59 in assay [5]. In addition, the results for the Ratio in assay [2], in assay [4] and in assay [6] were 31.8, 0.04 and 1.37, respectively.
As to `COC(=O)C1CN(CCCc2ccccc2)CC[C@@H]1c1ccc(Cl)cc1` (some centres not stated), the pKi is 5.49 in assay [1], 6.09 in assay [3] and 6.31 in assay [5]. Further, the Ratio in assay [2] stood at 4.04; in assay [4], 0.15; in assay [6] it was 0.6.
Take `OCC1CNCC[C@@H]1c1ccc(Cl)cc1` (some centres not stated): the pKi in assay [1] is 6.62; in assay [3], 6.08; in assay [5] it was 7.16. Also, the Ratio came to 0.29 in assay [2], 0.29 in assay [4] and 0.08 in assay [6].
As for `COC(=O)C1CN(CCC(c2ccccc2)c2ccccc2)CC[C@@H]1c1ccc(Cl)cc1` (some centres not stated), the negative logarithm of the Ki (pKi) in assay [1] is 5.57; in assay [3] it was 5.37; in assay [5], 5.36. Besides, the Ratio in assay [2] turned out to be 0.63; in assay [4], 1.61; in assay [6] it was 1.01.
On to `Cc1noc(C2CNCC[C@@H]2c2ccc(Cl)cc2)n1` (some centres not stated), for which the pKi in assay [1] was 6.43; in assay [7], 6.72; in assay [5] it was 7.47. In addition, the Ratio in assay [2] worked out at 1.97; in assay [4], 0.09; in assay [6], 0.18.
As for `CN1CC[C@H](c2ccc(Cl)cc2)[C@@H](CO)C1`, the negative-log Ki (pKi) is 5.81 in assay [1], 6.30 in assay [3] and 6.70 in assay [5]. The Ratio worked out at 3.12 in assay [2], 0.13 in assay [4] and 0.4 in assay [6].
`COC(=O)[C@@H]1CN(Cc2ccccc2)CC[C@@H]1c1ccc(Cl)cc1`: the pKi in assay [1] is 5.66; in assay [3], 5.48; in assay [5], 5.53. Also, the Ratio in assay [2] came to 0.67; in assay [4], 1.36; in assay [6], 0.91.
Take `COC(=O)C1CN(CCCF)CC[C@@H]1c1ccc(Cl)cc1` (some centres not stated): the negative logarithm of the Ki (pKi) is under 5.00 in assay [1], 5.37 in assay [3] and 6.47 in assay [5]. Further, the Ratio was over 2.3 in assay [2], under 0.03 in assay [4] and 0.08 in assay [6].
For `COC(=O)C1CNCC[C@@H]1c1ccc(Cl)cc1` (some centres not stated), the negative-log Ki (pKi) in assay [1] is 6.36; in assay [3], 6.55; in assay [5], 8.10. Also, the Ratio in assay [2] turned out to be 1.56; in assay [4], 0.02; in assay [6], 0.03.
Take `COC(=O)[C@@H]1CN(CCc2ccccc2)CC[C@@H]1c1ccc(Cl)cc1`: the pKi in assay [1] was 5.73; in assay [3], 5.99; in assay [5], 6.63. For the same compound, the Ratio in assay [2] is 1.84; in assay [4], 0.12; in assay [6] it was 0.23.
